CAL PDZ FP-1: untagged CAL PDZ binding inhibitors, primary screen, biochemical, fluorescence polarization, HTS; purified CAL PDZ, TMR-peptide fluorescence polarization, 1 h; inhibition, % at 24.9 µM; actives 0.92% (n = 300,000); Golgi-associated PDZ and coiled-coil motif-containing protein (Homo sapiens), Q9HD26; AID 602252, 2012;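 active = mean inhibition of at least 30% with at least half of replicates also reaching 30%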
CaV13 ICDI inh: Primary screen for inhibitors of IQ motif and Ca2+-dependent inactivation inhibitor domain binding in CACNA1D, Förster resonance energy transfer in living cells, …. actives 0.098% (n = 340,000). inhibition, % at 12.3 µM. HEK cells, CFP/YFP FRET ICDI-IQ, plate reader, 10 min; percent FRET-ratio fall versus neutral wells;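 active = mean replicate inhibition of at least 30% and at least 1% of replicates passing that level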
ARNT TACC3 PPI: disruptors of ARNT/TACC3 protein interaction, primary screen, biochemical, AlphaScreen, single concentration; Transforming acidic coiled-coil-containing protein 3 (Homo sapiens), Q9Y6A5; AlphaScreen His-ARNT PAS-B/GST-TACC3 binding, luminescence; TACC3 fragment carries E629A point mutation; inhibition, % at 9.99 µM; actives 0.66% (n = 390,000); AID 623870, 2012;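 active = mean inhibition of replicates at least 50% and at least half of replicates each reaching 50%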
CAL PDZ FP-2: CAL PDZ peptide-binding inhibitors, primary screen, biochemical, fluorescence polarization, Cer-tagged CAL PDZ, HTS | Golgi-associated PDZ and coiled-coil motif-containing protein (Homo sapiens), Q9HD26 | purified CAL PDZ, TMR-peptide fluorescence polarization, 1 h | inhibition, % at 20 µM | actives 0.02% (n = 330,000);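 active = highest replicate inhibition of at least 40%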
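System: tagged CAL PDZ domain. Schedule: 1 h room-temperature incubation prior to read. Signal: fluorescence polarization (mP). Measure: percent inhibition from loss of millipolarization.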
AlphaScreen ctr: AlphaScreen signal interference compounds, dose response, artefact control for ARNT-TACC3 interaction inhibitor project, biochemical, luminescence, cherry-pick | shares compounds with ARNT TACC3 PPI | His-ARNT PASB-GST AlphaScreen artifact counter-screen | AC50, µM (titrated, usually from 68 µM) | actives 50% (n = 1,200);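 active = every separate test run was called active for a drop in luminescence, with AC50 within twice the top valid dose, actives reach about 71 µM in these data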
Numbers stand for hits; n = inactive; x = no result given; + = active, no number. Hits are enriched below; roughly 1.2% of the tested compounds scored in any of these assays.

SMILES	CAL PDZ FP-1	CaV13 ICDI inh	ARNT TACC3 PPI	CAL PDZ FP-2	AlphaScreen ctr
C#CCOCCOCCOCCNc1nc(N2CCN(C(=O)[C@H](Cc3ccc(O)cc3)n3cc([C@@H](N)CC(C)C)nn3)CC2)nc(N2CCN(C(=O)[C@H](Cc3cc4ccccc4[nH]3)n3cc([C@@H](N)CC(C)C)nn3)CC2)n1	x	n	x	x	x
Cc1cc(C)n2c(Nc3c(C)cccc3C)c(-c3ccccn3)nc2n1	x	n	x	x	x
O=C(c1ccco1)[C@@H]1[C@@H]2C(=O)N(c3ccccc3)C(=O)[C@@H]2C2c3ccccc3C=CN21 (stereo partly drawn)	n	n	41	n	n
C[C@H](CO)N1C[C@H](C)[C@H](CN(C)Cc2ccc(-c3ccccc3)cc2)Oc2ccc(N(C)C)cc2C1=O	x	x	n	x	x
Cc1[nH]cnc1CN1CCc2c(c3ccccc3n2C)C1=O	n	n	28	n	n
C[C@H](CO)N1C[C@H](C)[C@H](CN(C)Cc2ccc(C(F)(F)F)cc2)Oc2ccc(NS(=O)(=O)c3cccs3)cc2CC1=O	x	x	n	x	x
Cc1cccnc1NC(=O)c1ccc(Br)o1	n	n	n	n	x
C/C(CC(=O)Nc1ccc(N(C)C)cc1)=N\NC(=O)c1cnccn1	n	n	x	n	x
CNC[C@H]1OCCCC[C@@H](C)Oc2ccc(NS(=O)(=O)c3ccc(F)cc3)cc2C(=O)N([C@H](C)CO)C[C@@H]1C	x	x	n	x	x
CCCOc1ccc(/C=C2\SC(N)=NC2=O)cc1OC	n	n	n	n	x
O=C(CSc1nnc(CNC(=O)c2ccc(F)cc2)o1)Nc1nccs1	n	n	63	n	n
Cc1cc(C)n2nc(-c3cccc(Br)c3)cc2n1	n	n	51	n	n
N#C[C@@H]1[C@@H](c2ccc(-c3ccc(F)cc3)cc2)[C@H](CO)N1c1nc(-c2ccccc2)cs1	x	x	56.2	x	58µM
O=C(CCC(=O)c1cccs1)OCc1nnc(-c2ccccc2)o1	n	n	33	n	n
COc1ccc(NC(=O)CSc2n[nH]c(-c3ccccn3)n2)cc1	n	n	58	n	6.9µM
Cc1noc(C)c1S(=O)(=O)Nc1ccc2c(c1)CC(=O)N([C@H](C)CO)C[C@H](C)[C@H](CN(C)Cc1ccc(C(=O)O)cc1)O2	x	x	n	x	x
CN(C)C(=O)C[C@@H]1C[C@H]2c3cc(NC(=O)c4ccc5c(c4)OCO5)ccc3O[C@H]2[C@H](CO)O1	x	x	n	x	x
COc1ccccc1NC(=O)CN1CCC(c2nc3ccccc3[nH]2)CC1	x	n	n	n	x
O=c1c2[nH]c3ccccc3c2ncn1CCCn1ccnc1	n	n	n	n	x
Oc1ccc(CN2CCN(Cc3ccccc3)CC2)c2cccnc12	n	n	65	n	6µM
CCc1nnc(NC(=O)Cc2ccc(OC)c(S(=O)(=O)N3CCOCC3)c2)s1	x	n	x	x	x
Cc1ccc(-c2nc(NCCCN(C)C)c3ccccc3n2)cc1	x	n	x	x	x
Cc1noc(C)c1NC(=O)N[C@@H]1CC[C@@H](CC(=O)NCc2ccc(Cl)c(Cl)c2)O[C@@H]1CO	x	x	n	x	x
CN1CCN(c2nc3c(c(=O)[nH]c(=O)n3C)n2Cc2cccc(Br)c2)CC1	n	n	n	n	x
CCOC(=O)N1CCC(=NNC(=O)c2cc3ccccc3cc2O)CC1	x	n	n	n	x
SMILES	CAL PDZ FP-1	CaV13 ICDI inh	ARNT TACC3 PPI	CAL PDZ FP-2	AlphaScreen ctr
Cc1cc([N+](=O)[O-])nn1CC(=O)N(C)Cc1ccccc1	n	n	n	x	x
Cc1noc(C)c1S(=O)(=O)N(CC(=O)NCc1ccccc1)c1ccc(C(C)C)cc1	x	n	n	n	x
COCC#Cc1ccc2c(c1)O[C@@H](CN(C)S(=O)(=O)c1ccc(OC)cc1)[C@H](C)CN([C@H](C)CO)S2(=O)=O	x	x	n	x	x
Cc1ccc(S(=O)(=O)NCCCn2ccnc2)cc1	n	n	n	n	x
O=C(C[C@H]1C[C@@H]2c3cc(NC(=O)c4ccc5c(c4)OCO5)ccc3O[C@@H]2[C@@H](CO)O1)NCc1cccc(F)c1	x	x	n	x	x
CCCCCc1cc(=O)oc2c(C(CCN3CCCC3)c3ccc(N(C)C)cc3)c(OC)cc(OC)c12 (stereo not drawn)	n	n	51.3	n	9.6µM
O=C(COC(=O)c1ccc([N+](=O)[O-])s1)NCCc1ccccc1	x	x	50	n	n
COc1cc(OC)cc(C(=O)Oc2c(CN3CCOCC3)cc(Cl)c3cccnc23)c1	n	n	41	n	n
CC1OC(CC(=O)O)CC2=C1C(=O)c1c(O)cccc1C2=O (stereo not drawn)	n	n	33	n	n
O=S(=O)(c1ccccc1)N1C[C@H]2[C@@H](c3ccccc31)[C@@H](CO)N2Cc1ccccn1	x	x	27	x	n
CCC(=O)NC(c1cc(Cl)c2cccnc2c1O)C(C)C (stereo not drawn)	n	n	54	n	69µM
Cc1cccc2nc(-c3ccco3)c(Nc3ccccc3)n12	n	n	n	n	x
COc1cc(/C=N/NC(=O)CSc2n[nH]c(=O)[nH]c2=O)cc(OC)c1O	n	n	57	n	n
O=C(c1cc(-c2ccccc2)on1)N1CCC(N2CCCC2)CC1	x	x	x	x	n
Cc1cc(C)c2nc(C)cc(N/N=C/c3ccc(O)cc3)c2c1	n	n	55	n	32µM
NC(=O)c1c(NC(=O)c2c(F)cccc2F)sc2c1CCN(Cc1ccccc1)C2	n	n	n	n	x
O=C(NCCCN1CCOCC1)c1cc(-c2ccccc2)on1	n	n	n	n	n
COc1ccc([N+](=O)[O-])cc1/C=N/NC(=O)CNC(=O)C(c1ccccc1)c1ccccc1	n	n	n	n	x
CN1CCN(S(=O)(=O)c2cccc(C(=O)Nc3cc(C(N)=O)cc(C(N)=O)c3)c2)CC1	n	n	n	n	x
COc1ccc(C(=O)OC2CCN(C)CC2)cc1	x	n	n	n	x
C[C@@H]1CN([C@H](C)CO)C(=O)c2cc(NS(C)(=O)=O)ccc2O[C@@H]1CN(C)S(=O)(=O)c1ccc(F)cc1	x	x	+	x	n
Cc1ccc(S(=O)(=O)NC(=O)c2cc(C)n(CCCn3ccnc3)c2C)cc1	n	n	53	n	n
O=S(=O)(c1cccc(F)c1)N1CC[C@@H]2[C@@H](CO)Nc3ccc(-c4cccc(F)c4)cc3[C@@H]21	x	x	n	x	x
C[C@@H]1CN([C@@H](C)CO)C(=O)Cc2cc(NC(=O)Nc3ccc(C(F)(F)F)cc3)ccc2O[C@H]1CN(C)C	x	x	n	x	x
Cc1ccc2nc(-c3ccccn3)c(NC3CCCC3)n2c1	n	n	61	n	32µM

Bioassay records deposited in PubChem BioAssay by Broad Institute.
